{"source": "ChEMBL document CHEMBL4028857", "about": "“Anchimerically Activated ProTides as Inhibitors of Cap-Dependent Translation and Inducers of Chemosensitization in Mantle Cell Lymphoma” (J Med Chem, 2017)", "key": {"[1]": {"assay": "Half life in Sprague-Dawley rat plasma at 150 uM at pH 7.4 by RP-LCMS analysis", "format": "ADME", "in_short": "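Pooled female Sprague-Dawley rat plasma, pre-warmed 2 min at 37 °C, incubated with compound in triplicate at 37 °C to follow deprotection and half-life.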"}, "[2]": {"assay": "Cytotoxicity against human Mino cells assessed as reduction in cell survival at 100 uM after 48 hrs in presence of ibrutinib by Annexin V/propidium iodide based flow cytometric analysis", "in_short": "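MCL lines treated 48 h with compound re-added daily (alone or with co-drug; ibrutinib 25 µM), then survival assessed by Annexin V/PI flow cytometry.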"}, "[3]": {"target": "Eukaryotic translation initiation factor 4E (Homo sapiens) (UniProt P06730)", "sequence (P06730 whole entry)": "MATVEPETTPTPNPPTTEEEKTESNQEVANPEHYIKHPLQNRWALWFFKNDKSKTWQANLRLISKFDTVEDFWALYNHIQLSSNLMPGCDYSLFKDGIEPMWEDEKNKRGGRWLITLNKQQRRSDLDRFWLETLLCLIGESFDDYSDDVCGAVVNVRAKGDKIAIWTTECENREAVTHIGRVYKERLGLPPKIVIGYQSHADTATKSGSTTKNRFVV", "assay": "Inhibition of eIF4E in human Mino cells assessed as down regulation of c-Myc protein expression after 48 hrs by Western blot method", "format": "cell-based", "in_short": "(§1)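 MCL lines treated 48 h with compound; protein quantified and Western blotted with eIF4E, eIF4G, actin, c-Myc and Bcl-2 antibodies.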"}, "Mino [4]": {"tested_on": "Mino", "assay": "Antiproliferative activity against human Mino cells at 100 uM preincubated for 48 hrs followed by thymidine addition measure after 16 hrs by Thymidine incorporation assay", "format": "functional, cell-based", "in_short": "(§2)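 MCL lines treated 48 h with compound re-added daily, alone or with co-drug (ibrutinib 25 µM where used), then thymidine added for a further 16 h; proliferation read as thymidine incorporation.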"}, "[5]": {"target": "Eukaryotic translation initiation factor 4E-binding protein 1 (Homo sapiens) (UniProt Q13541)", "sequence (Q13541 whole entry)": "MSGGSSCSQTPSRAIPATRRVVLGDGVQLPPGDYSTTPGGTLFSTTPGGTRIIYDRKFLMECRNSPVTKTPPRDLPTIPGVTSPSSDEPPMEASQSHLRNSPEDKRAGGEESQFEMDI", "assay": "Inhibition of 4EBP1 phosphorylation at Ser 65 residues in human Mino cells at 100 uM after 48 hrs in presence of ibrutinib by Western blot analysis", "format": "cell-based", "in_short": "as §1"}, "Mino [6]": {"tested_on": "Mino", "assay": "(§3) Antiproliferative activity against human Mino cells preincubated for 48 hrs followed by thymidine addition measure after 16 hrs by Thymidine incorporation assay", "format": "functional, cell-based", "in_short": "as §2"}, "[7]": {"assay": "as §3", "format": "functional, cell-based", "in_short": "as §2"}, "[8]": {"target": "Adenosine 5'-monophosphoramidase HINT1 (Homo sapiens, UniProt P49773)", "sequence (P49773 whole entry)": "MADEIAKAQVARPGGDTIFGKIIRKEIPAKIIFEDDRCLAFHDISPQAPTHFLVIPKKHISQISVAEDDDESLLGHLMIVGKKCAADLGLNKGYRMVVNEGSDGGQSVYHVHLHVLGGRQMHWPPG", "assay": "Prodrug activation in human Mino cells assessed as Hint1 mediated 2-amino-7-(2-(4-chlorophenoxy)ethyl)-9-((2R,3R,4S,5R)-3,4-dihydroxy-5-(phosphonooxymethyl)tetrahydrofuran-2-yl)-6-oxo-6,9-dihydro-1H-purin-7-ium formation per 5 million cells at 150 uM after 12 hrs by LC-MS/MS analysis", "format": "cell-based", "in_short": "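Mantle cell lymphoma cells (five million) grown in RPMI with 10% FBS, penicillin/streptomycin and L-glutamine at 37 °C, 5% CO2, then exposed to 150 µM compound for 12 h at 37 °C. Washed with ice-cold PBS, pellet extracted in MeOH/NH4OAc (60:40) with 80 fmol internal standards, three liquid-N2 freeze–thaw cycles, filtered, dried, redissolved in 20 mM HEPES pH 7.2. Analysed by LC-MS/MS against a standard curve.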"}, "[9]": {"target": "Eukaryotic translation initiation factor 4E (Homo sapiens) (UniProt P06730)", "assay": "Inhibition of eIF4E in human Z138 cells assessed as disruption of interaction between protein and mRNA 5'-cap at 10 to 100 uM by m7GTP pull-down assay", "format": "cell-based", "in_short": "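Eight to ten million treated MCL cells washed in cold PBS, lysed in cap binding buffer, and eIF4E binding captured on m7GTP-Sepharose beads (pull-down).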"}}, "note": "The source made the active and inactive calls. The rule behind the calls is not given here.", "data": [{"smiles": "CSCCOP(=O)(NCCc1c[nH]c2ccccc12)OC[C@H]1O[C@@H](n2c[n+](CCOc3ccc(Cl)cc3)c3c(=O)[nH]c(N)nc32)[C@H](O)[C@@H]1O", "note": "(some centres undefined)", "values": [{"measurement": "half-life at 150 µM", "setting": "[1]", "result": 7.2, "unit": "h"}, {"measurement": "Activity", "setting": "[2]", "result": "Toxic"}, {"measurement": "inhibition", "setting": "[3]", "result": "Dose-dependent effect"}, {"measurement": "Activity", "setting": "Mino [4]", "result": "Active"}, {"measurement": "inhibition", "setting": "[5]", "result": "Active"}, {"measurement": "Activity", "setting": "Mino [6]", "result": "Dose-dependent effect"}, {"measurement": "IC50", "setting": "[7]", "result": 50, "unit": "µM"}, {"measurement": "Drug metabolism", "setting": "[8]", "result": 218, "unit": "pmol"}, {"measurement": "inhibition", "setting": "[9]", "result": "Active"}]}]}
